# M1 agonist: M1 muscarinic receptor agonists, primary screen, CHO-M1 cells, Fluo-4 calcium, agonist mode; AID 626, 2007; Muscarinic acetylcholine receptor M1; Fluo-4 calcium fluorescence; hits give high values; actives 3% (n = 64,000); B-score at 10 µM;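 active = fluorescence rise, raw or as B-score row- and column-corrected plate score, outside the 99.7% band of its plate's samples, either direction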
# D1 allo mod: D1 CRE-luciferase signal change, two-sided – cell-based, HEK293 D1, dopamine EC30, D1 allosteric modulator project, primary screen | actives 5.9% (n = 58,000) | D(1A) dopamine receptor (Homo sapiens), P21728 | AID 641, 2007 | B-score at 10 µM | dopamine EC30 potentiation; actives deviate in either direction;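 active = luminescence count or its row- and column-corrected plate score outside the 99.7% band of the plate's sample wells, on either side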
# Htt clearance: clearance of mutant huntingtin inclusions, primary screen, imaging, HeLa Exon1htt(103Q)mCFP, confocal imaging. AID 853, 2007. aggregate imaging; zero = plate's median compound well. inhibition, % at 1.5 µM. actives 0.42% (n = 47,000);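 active = inhibition of aggregate fluorescence above about 70%, also judged a hit by eye on the cell image, limit read from the data, passing the limit was not always enough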;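 also: cells exposed to compound for three days before fixation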
# SF1 activator: activators of human SF-1, primary screen, cell-based, CHO-K1, Gal4-SF-1 LBD, luciferase luminescence; CHO-K1 Gal4-SF-1 LBD luciferase reporter; % increase over DMSO SF-1-specific signal; Steroidogenic factor 1 (Homo sapiens), Q13285; actives 1.9% (n = 65,000); activation, % at 10 µM;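 active = activation above the mean activation of all tested compounds plus 3 SD, cut at about 50% in these data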
# Target sequence (Q13285 whole entry, looked up, the tested form may be a part): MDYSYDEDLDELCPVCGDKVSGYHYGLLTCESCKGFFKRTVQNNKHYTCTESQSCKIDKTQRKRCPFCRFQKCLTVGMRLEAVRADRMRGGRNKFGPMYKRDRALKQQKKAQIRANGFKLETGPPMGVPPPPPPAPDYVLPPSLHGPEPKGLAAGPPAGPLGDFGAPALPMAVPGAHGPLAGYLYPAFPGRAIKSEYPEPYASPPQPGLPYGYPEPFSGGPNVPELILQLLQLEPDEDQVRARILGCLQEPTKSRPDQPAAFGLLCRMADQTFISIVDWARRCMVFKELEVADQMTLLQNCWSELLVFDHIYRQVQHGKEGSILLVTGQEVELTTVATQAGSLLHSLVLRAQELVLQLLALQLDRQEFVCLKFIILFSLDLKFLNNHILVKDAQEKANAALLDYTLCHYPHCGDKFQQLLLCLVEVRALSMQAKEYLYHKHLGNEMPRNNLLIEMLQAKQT
#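 Material: Transient Gal4-SF-1 LBD reporter, CHO-K1 | Input: 4,000 cells/well | Dosing: One dose, 10 µM compound, 1% DMSO | Incubation: 20 h compound treatment, 37 °C | Detection: SteadyLite luciferase luminescence | Evaluation: Percent activation relative to DMSO median and mock-transfected background | Benchmarks: DMSO-treated SF-1-transfected cells as negative, DMSO-treated mock-transfected cells lacking SF-1 as background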
# RORA act: activators of orphan receptor RORA, primary screen, cell-based, luminescence. Nuclear receptor ROR-alpha (Homo sapiens), P35398. CHO-K1 Gal4-RORA LBD luciferase reporter; percent increase over mock-subtracted basal signal. activation, % at 10 µM. actives 1.5% (n = 65,000);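 active = activation above the mean of all tested compounds plus 3 SD, cut at about 49% in these data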
# M1 antagonist: antagonists of rat M1 muscarinic receptor; actives 3.4% (n = 64,000); Muscarinic acetylcholine receptor M1 (Rattus norvegicus), P08482; B-score at 10 µM; CHO-M1 cells, Fluo-4 calcium, ACh EC80 antagonist mode; hits give low values;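 active = calcium fluorescence response, raw or row-and-column corrected B-score, differing from the plate sample mean either way at a set confidence level, mostly lower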
# D1 PAM confirm: D1 receptor positive allosteric modulators, retest, confirmation, cell-based, HEK293 D1, CRE-luciferase, duplicate; shares compounds with D1 allo mod; dopamine EC30 potentiation; hits give high values; luminescence at 10 µM; actives 88% (n = 2,200); AID 642, 2007;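 active = luminescence in either of two replicates above the same-plate mean plus 3 SD of the low-dose dopamine control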
# D1 ag no DA: D1 receptor agonism without dopamine, confirmation, mechanism study for D1 allosteric modulator project, cell-based, HEK293 D1, CRE-luciferase, secondary assay 1. shares compounds with D1 allo mod. luminescence, no dopamine; hits give high values. luminescence at 10 µM. actives 0.8% (n = 1,900). AID 646, 2007; in the data active = luminescence above about 3900
# Isoprot counter: counter-screen for D1 modulators: isoproterenol response in HEK293 cells; shares compounds with D1 allo mod; HEK293 D1 CRE-luciferase, isoproterenol EC30 counter-screen; calls only at 10 µM; actives 63% (n = 2,200); AID 647;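 active = luminescence in either replicate above plate mean of wells with a partly effective reference agonist dose plus 3 SD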;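 also: isoproterenol raises cAMP through native beta-adrenoceptor Gs so signal bypasses D1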
# Numbers stand for hits; 0 = inactive; - = no result given; + = active, no number. Rows were chosen to be rich in hits. Some 11% of all compounds tested hit in one or more screens of this group.
SMILES,M1 agonist,D1 allo mod,Htt clearance,SF1 activator,RORA act,M1 antagonist,D1 PAM confirm,D1 ag no DA,Isoprot counter
CCCCC(=O)Nc1ccc(N2CCN(C(=O)CC)CC2)cc1,0,0,-,0,0,0,-,-,-
COC(=O)c1cc(COc2ccc3c(c2)oc(=O)c2ccccc23)c(C)o1,-,-,0,-,-,-,-,-,-
O=C(Nc1ccccc1Cl)N1CCN(c2ccc3nnc(-c4ccccc4)n3n2)CC1,0,5.4,-,0,0,0,14068,-,+
CC(=O)c1cccc(NC(=O)N2CCCC2C(=O)NC2CCCCC2)c1 (stereo unspecified),0,0,0,0,0,0,-,-,-
c1coc(-c2nc3nc4ccccc4nc3n2CC2CCCO2)c1 (stereo unspecified),-,4.81,-,0,0,-,10012,0,+
COc1ccc(C2=Nn3c(nnc3-c3ccccc3OC)SC2)cc1OC,0,41,-,0,0,0,31124,-,+
CCCn1c2ccccc2c2nnc(SCC(=O)Nc3ncccn3)nc21,0,20,0,0,0,0,22748,0,+
CC(=O)N=c1sc2nc3ccccc3nc2n1N(C(C)=O)C(C)=O,0,2.79,-,0,0,0,8388,0,0
CCN(CC)Cc1cc(C(C)=O)ccc1OCC(C)C,0,-,0,0,0,0,-,-,-
CCc1c(O)cc2n(c1=O)-c1ccc(Cl)cc1C2(C)C,-,-,0,-,-,-,-,-,-
Cc1ccc(Nc2nnc(SCc3cc(=O)n4ccsc4n3)s2)c(C)c1,0,2.6,-,0,0,0,6736,0,0
CC(C)(C)C1=Nn2c(nnc2C2CCCCC2)SC1,0,24,0,0,0,0,19908,0,+
Cc1c(C(=O)Nc2ccc3c(c2)OCCO3)sc2nc(-c3ccccc3)cn12,0,0,-,0,0,0,-,-,-
Cc1sc2ncnc(OCC(=O)N3CCN(S(=O)(=O)c4ccc(Cl)cc4)CC3)c2c1C,0,0,-,0,0,0,-,-,-
Cc1cccc(-c2c3c(=O)n(C)c(=O)n(C)c3cn2C(C)(C)C)c1,0,0,-,0,0,0,-,-,-
O=c1cc(-c2ccccc2)nc2n1Cc1ccccc1-2,0,13,-,0,0,0,11948,-,+
Nc1nc(Nc2ccccc2Br)nc(C(F)(F)F)n1,0,7.3,-,0,0,0,15052,0,+
CCOC(=O)c1sc(NC(=O)COC(=O)Cn2cnc3ccccc32)c(C(=O)OCC)c1C,0,4.97,-,0,0,0,9720,0,0
NNC(=O)COc1cccc2cccnc12,-,-,0,-,-,-,-,-,-
CN1CCc2c(sc3c2c(=O)n(-c2ccccc2)c2nnc(SCc4ccccc4F)n32)C1,0,0,-,0,0,0,-,-,-
Nc1nc(CN2CCN(c3ccccn3)CC2)nc(Nc2ccc(Cl)cc2)n1,0,4.28,0,0,0,0,6700,0,0
COc1ccc(NC(=O)CN(c2ccc(C(C)C)cc2)S(=O)(=O)c2c(C)noc2C)cc1OC,0,3,0,0,0,0,0,0,0
COC(=O)COc1nsnc1N1CCOCC1,0,2.3,0,0,0,0,6088,-,0
COCCN1Cc2cccc(C(=O)Nc3cccnc3)c2C1=O,0,0,0,0,0,0,-,-,-
CCn1c(SCc2nc3ccccc3s2)nnc1-c1ccccc1,-,-,0,-,-,-,-,-,-
SMILES,M1 agonist,D1 allo mod,Htt clearance,SF1 activator,RORA act,M1 antagonist,D1 PAM confirm,D1 ag no DA,Isoprot counter
Cn1nc(C(=O)N2CCN(S(=O)(=O)c3ccccc3)CC2)c2ccccc2c1=O,0,0,-,0,0,0,-,-,-
CC(C)(C)C1=Nn2c(nnc2-c2ccccc2F)SC1,0,21,0,0,0,0,20880,-,+
COCCNC(=O)CSc1nc(-c2ccc(OC)c(OC)c2)cc(C(F)(F)F)n1,0,9.3,0,0,0,0,12172,0,+
COc1ccccc1-n1cc(C(=O)NCC(=O)N2CCN(c3ccccc3)CC2)c2ccccc2c1=O,0,0,0,0,0,0,-,-,-
O=c1ccn(Cc2ccccc2)c(=O)n1Cc1ccccc1,0,2.9,-,0,0,0,12736,0,+
CC(C(N)=O)N1C(=O)c2cccc3cccc1c23 (stereo unspecified),-,-,0,-,-,-,-,-,-
Cn1ncc2c1ncn1nc(COc3ccc4ccccc4c3)nc21,0,0,-,0,0,0,-,-,-
CCNc1nc(NC(C)C)nc(N(C#N)Cc2ccccc2)n1,0,8.86,0,0,0,0,22672,0,+
CCN(CC)CCCN1C(=O)C(=O)/C(=C(/O)c2ccc(OC)c(Cl)c2)C1c1ccco1 (stereo unspecified),0,0,-,0,0,0,-,-,-
Cc1cc(C)c2c(c1)-c1cc(C)nn1C(c1ccc3c(c1)OCO3)N2 (stereo unspecified),0,4.42,-,0,0,0,10424,-,+
CCc1n[nH]c2c1/C(=N\O)CC(c1ccccc1)C2 (stereo unspecified),0,4.3,0,0,0,0,7364,0,0
Cc1c2c(nc3c(C(=O)NC4CCCCC4C)cnn13)CCCC2 (stereo unspecified),0,8.2,0,0,0,0,10904,-,+
COC(=O)CN(C#N)c1nc(SC)nc(N(C)C)n1,0,0,0,0,0,0,-,-,-
CCc1nc(N2CCOCC2)c(C#N)c2c1CCCC2,0,-,-,0,0,0,-,-,-
CCC(Sc1nc2n[nH]c(C)c2c(=N)n1-c1cc(Cl)ccc1C)C(=O)N1CCOCC1 (stereo unspecified),0,6.37,-,0,0,0,12280,0,+
CN(C)C(=O)N1CCCC(C(=O)NCc2ccc(F)cc2Cl)C1 (stereo unspecified),0,0,-,0,0,0,-,-,-
COc1cccc(C2CC(c3cccc(C)c3)n3ncnc3N2)c1 (stereo unspecified),0,0,-,0,0,0,-,-,-
O=C(O)CCC(=O)N1CCc2cc(S(=O)(=O)N(CCc3ccccc3)Cc3ccccc3)ccc21,-,-,0,-,-,-,-,-,-
CN(Cc1ccccc1)c1nc2c(c(=O)[nH]c(=O)n2C)n1Cc1ccccc1Cl,0,17,0,0,0,0,21184,0,+

# Assay outcomes from PubChem BioAssay.
